Source: ChEMBL document CHEMBL3046106, “Synthesis and herbicidal activity of diphenyl ether derivatives containing unsaturated carboxylates” (J Agric Food Chem, 2011)

Experiments:
Echinochloa crus-galli [1] = assay: Herbicidal activity against Echinochloa crus-galli (barnyard grass) at 25 g/hm2 postemergent application after 2 weeks; format: functional
Outline: (§1)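 Seedlings grown 14 days in the greenhouse; plants uniform in size and stage were chosen. Test compound in acetone sprayed post-emergence at a carrier volume equivalent to 187 L/ha. Plants returned to the greenhouse and watered; untreated plants served as control. Each species scored visually two weeks after application on a 0–100 scale (0 no activity, 100 total control).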

Xanthium strumarium [2] = assay: Herbicidal activity against Xanthium strumarium (cocklebur) at 40 g/hm2 postemergent application after 2 weeks; format: functional; outline: as §1
Setaria glauca (foxtail) [3] = assay: Herbicidal activity against Setaria glauca at 40 g/hm2 postemergent application after 2 weeks
Digitaria sanguinalis [4] = assay: Herbicidal activity against Digitaria sanguinalis (hairy crabgrass) at 25 g/hm2 postemergent application after 2 weeks; format: functional; outline: as §1
Portulaca oleracea [5] = assay: Herbicidal activity against Portulaca oleracea at 40 g/hm2 postemergent application after 2 weeks; format: functional; outline: as §1
Abutilon theophrasti [6] = assay: Herbicidal activity against Abutilon theophrasti (velvetleaf) at 100 g/hm2 postemergent application after 2 weeks; format: functional; outline: as §1
Abutilon theophrasti [7] = assay: Herbicidal activity against Abutilon theophrasti (velvetleaf) at 120 g/hm2 postemergent application after 2 weeks; format: functional; outline: as §1
Echinochloa crus-galli [8] = assay: Herbicidal activity against Echinochloa crus-galli (barnyard grass) at 480 g/hm2 postemergent application after 2 weeks; format: functional; outline: as §1
Glycine max [9] = assay: Toxicity against Glycine max (soybean) at 25 g/hm2 postemergent application after 2 weeks; format: organism-based; settings: in vivo, other, 336 h
Commelina communis [10] = assay: Herbicidal activity against Commelina communis (Asiatic dayflower) at 25 g/hm2 post-emergent application after 2 weeks; format: functional; outline: as §1
Triticum aestivum [11] = assay: Toxicity against Triticum aestivum (wheat) at 25 g/hm2 postemergent application after 2 weeks; format: organism-based; settings: in vivo, other, 336 h
Glycine max [12] = assay: Toxicity against Glycine max (soybean) at 100 g/hm2 postemergent application after 2 weeks; format: organism-based; settings: in vivo, other, 336 h; outline: as §1
Xanthium strumarium [13] = assay: Herbicidal activity against Xanthium strumarium (cocklebur) at 100 g/hm2 postemergent application after 2 weeks; format: functional; outline: as §1
Digitaria sanguinalis [14] = assay: Herbicidal activity against Digitaria sanguinalis (hairy crabgrass) at 480 g/hm2 postemergent application after 2 weeks; format: functional; outline: as §1
Echinochloa crus-galli [15] = assay: Herbicidal activity against Echinochloa crus-galli (barnyard grass) at 120 g/hm2 postemergent application after 2 weeks; format: functional; outline: as §1
Abutilon theophrasti [16] = assay: Herbicidal activity against Abutilon theophrasti (velvetleaf) at 480 g/hm2 postemergent application after 2 weeks; format: functional; outline: as §1
Abutilon theophrasti [17] = assay: Herbicidal activity against Abutilon theophrasti (velvetleaf) at postemergent application after 2 weeks; format: functional; outline: as §1
Amaranthus retroflexus [18] = assay: Herbicidal activity against Amaranthus retroflexus at 40 g/hm2 postemergent application after 2 weeks; format: functional; outline: as §1
Triticum aestivum [19] = assay: Toxicity against Triticum aestivum (wheat) at 100 g/hm2 postemergent application after 2 weeks; format: organism-based; settings: in vivo, other, 336 h; outline: as §1
Commelina communis [20] = assay: Herbicidal activity against Commelina communis (Asiatic dayflower) at 100 g/hm2 post-emergent application after 2 weeks; format: functional; outline: as §1
[21] = Crop selectivity index, ratio of LD10 for soybean to LD90 for velvetleaf
Abutilon theophrasti [22] = assay: Herbicidal activity against Abutilon theophrasti (velvetleaf) at 25 g/hm2 postemergent application after 2 weeks; format: functional; outline: as §1
Digitaria sanguinalis [23] = assay: Herbicidal activity against Digitaria sanguinalis (hairy crabgrass) at 100 g/hm2 postemergent application after 2 weeks; format: functional; outline: as §1
Echinochloa crus-galli [24] = assay: Herbicidal activity against Echinochloa crus-galli (barnyard grass) at 30 g/hm2 postemergent application after 2 weeks; format: functional; outline: as §1
Echinochloa crus-galli [25] = assay: Herbicidal activity against Echinochloa crus-galli (barnyard grass) at 100 g/hm2 postemergent application after 2 weeks; format: functional; outline: as §1
Glycine max [26] = assay: Toxicity against Glycine max (soybean) at postemergent application after 2 weeks; format: organism-based; settings: in vivo, other, 336 h; outline: as §1
Digitaria sanguinalis [27] = assay: Herbicidal activity against Digitaria sanguinalis (hairy crabgrass) at 120 g/hm2 postemergent application after 2 weeks; format: functional; outline: as §1
Digitaria sanguinalis [28] = assay: Herbicidal activity against Digitaria sanguinalis (hairy crabgrass) at 40 g/hm2 postemergent application after 2 weeks; format: functional; outline: as §1
Commelina communis [29] = assay: Herbicidal activity against Commelina communis (Asiatic dayflower) at 40 g/hm2 post-emergent application after 2 weeks; format: functional; outline: as §1
Xanthium strumarium [30] = assay: Herbicidal activity against Xanthium strumarium (cocklebur) at 25 g/hm2 postemergent application after 2 weeks; format: functional; outline: as §1
Abutilon theophrasti [31] = assay: Herbicidal activity against Abutilon theophrasti (velvetleaf) at 40 g/hm2 postemergent application after 2 weeks; format: functional; outline: as §1
Echinochloa crus-galli [32] = assay: Herbicidal activity against Echinochloa crus-galli (barnyard grass) at 40 g/hm2 postemergent application after 2 weeks; format: functional; outline: as §1
Abutilon theophrasti [33] = assay: Herbicidal activity against Abutilon theophrasti (velvetleaf) at 30 g/hm2 postemergent application after 2 weeks; format: functional; outline: as §1
Digitaria sanguinalis [34] = assay: Herbicidal activity against Digitaria sanguinalis (hairy crabgrass) at 30 g/hm2 postemergent application after 2 weeks; format: functional; outline: as §1
Abutilon theophrasti [35] = assay: Herbicidal activity against Abutilon theophrasti (velvetleaf) at 200 g/hm2 postemergent application after 2 weeks; format: functional; outline: as §1
Xanthium strumarium [36] = assay: Herbicidal activity against Xanthium strumarium (cocklebur) at 400 g/hm2 postemergent application after 2 weeks; format: functional; outline: as §1
Echinochloa crus-galli [37] = assay: Herbicidal activity against Echinochloa crus-galli (barnyard grass) at 200 g/hm2 postemergent application after 2 weeks; format: functional; outline: as §1
Setaria glauca (foxtail) [38] = assay: Herbicidal activity against Setaria glauca at 400 g/hm2 postemergent application after 2 weeks
Triticum aestivum [39] = assay: Toxicity against Triticum aestivum (wheat) at 400 g/hm2 postemergent application after 2 weeks; format: organism-based; settings: in vivo, other, 336 h
Outline: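 Greenhouse post-emergence test: plants grown 14 days, then chosen for uniform size and stage. Compound dissolved in acetone and sprayed at a carrier volume equivalent to 187 L per hectare, over […]. Untreated plants served as control. Plants were rated two weeks after application on a 0–100 scale (0 no activity, 100 total control).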

Digitaria sanguinalis [40] = assay: Herbicidal activity against Digitaria sanguinalis (hairy crabgrass) at 400 g/hm2 postemergent application after 2 weeks; format: functional; outline: as §1
Echinochloa crus-galli [41] = assay: Herbicidal activity against Echinochloa crus-galli (barnyard grass) at 400 g/hm2 postemergent application after 2 weeks; format: functional; outline: as §1
Digitaria sanguinalis [42] = assay: Herbicidal activity against Digitaria sanguinalis (hairy crabgrass) at 1000 g/hm2 postemergent application after 2 weeks; format: functional; outline: as §1
Digitaria sanguinalis [43] = assay: Herbicidal activity against Digitaria sanguinalis (hairy crabgrass) at 200 g/hm2 postemergent application after 2 weeks; format: functional; outline: as §1
Amaranthus retroflexus [44] = assay: Herbicidal activity against Amaranthus retroflexus at 400 g/hm2 postemergent application after 2 weeks; format: functional; outline: as §1
Abutilon theophrasti [45] = assay: Herbicidal activity against Abutilon theophrasti (velvetleaf) at 1000 g/hm2 postemergent application after 2 weeks; format: functional; outline: as §1
Echinochloa crus-galli [46] = assay: Herbicidal activity against Echinochloa crus-galli (barnyard grass) at 1000 g/hm2 postemergent application after 2 weeks; format: functional; outline: as §1
Abutilon theophrasti [47] = assay: Herbicidal activity against Abutilon theophrasti (velvetleaf) at 400 g/hm2 postemergent application after 2 weeks; format: functional; outline: as §1
Commelina communis [48] = assay: Herbicidal activity against Commelina communis (Asiatic dayflower) at 400 g/hm2 post-emergent application after 2 weeks; format: functional; outline: as §1
Portulaca oleracea [49] = assay: Herbicidal activity against Portulaca oleracea at 400 g/hm2 postemergent application after 2 weeks; format: functional; outline: as §1
Glycine max [50] = assay: Toxicity against Glycine max (soybean) at 400 g/hm2 postemergent application after 2 weeks; format: organism-based; settings: in vivo, other, 336 h; outline: as §1
Abutilon theophrasti [51] = assay: Herbicidal activity against Abutilon theophrasti (velvetleaf) at 2000 g/hm2 postemergent application after 2 weeks; format: functional; outline: as §1
Echinochloa crus-galli [52] = assay: Herbicidal activity against Echinochloa crus-galli (barnyard grass) at 2000 g/hm2 postemergent application after 2 weeks; format: functional; outline: as §1
Digitaria sanguinalis [53] = assay: Herbicidal activity against Digitaria sanguinalis (hairy crabgrass) at 2000 g/hm2 postemergent application after 2 weeks; format: functional; outline: as §1

## CCOC(=O)/C=C/COC(=O)c1cc(Oc2ccc(C(F)(F)F)cc2Cl)ccc1[N+](=O)[O-]
Echinochloa crus-galli [1]
  Activity: 0%
Xanthium strumarium [2]
  Activity: 70%
Setaria glauca (foxtail) [3]
  Activity: <70%
Digitaria sanguinalis [4]
  Activity: 5%
Portulaca oleracea [5]
  Activity: 95%
Abutilon theophrasti [6]
  Activity: 100%
Abutilon theophrasti [7]
  Activity: 99%
Echinochloa crus-galli [8]
  Activity: 70%
Glycine max [9]
  Activity: 5%
Commelina communis [10]
  Activity: 35%
Triticum aestivum [11]
  Activity: 10%
Glycine max [12]
  Activity: 10%
Xanthium strumarium [13]
  Activity: 98%
Digitaria sanguinalis [14]
  Activity: 90%
Echinochloa crus-galli [15]
  Activity: 50%
Abutilon theophrasti [16]
  Activity: 100%
Abutilon theophrasti [17]
  LD90: 19.4 g/hm2
Amaranthus retroflexus [18]
  Activity: 95%
Triticum aestivum [19]
  Activity: 25%
Commelina communis [20]
  Activity: 95%
[21]
  Selectivity Index: 3.2
Abutilon theophrasti [22]
  Activity: 65%
Digitaria sanguinalis [23]
  Activity: 60%
Echinochloa crus-galli [24]
  Activity: 40%
Echinochloa crus-galli [25]
  Activity: 55%
Glycine max [26]
  LD10: 63 g/hm2
Digitaria sanguinalis [27]
  Activity: 80%
Digitaria sanguinalis [28]
  Activity: 70%
Commelina communis [29]
  Activity: <70%
Xanthium strumarium [30]
  Activity: 40%
Abutilon theophrasti [31]
  Activity: 95%
Echinochloa crus-galli [32]
  Activity: <70%
Abutilon theophrasti [33]
  Activity: 95%
Digitaria sanguinalis [34]
  Activity: 60%

## O=C(O)c1cc(Oc2ccc(C(F)(F)F)cc2Cl)ccc1[N+](=O)[O-] [ACIFLUORFEN]
Abutilon theophrasti [35]
  Activity: 95%
Abutilon theophrasti [6]
  Activity: 85%
Xanthium strumarium [36]
  Activity: <70%
Echinochloa crus-galli [37]
  Activity: 50%
Glycine max [12]
  Activity: 5%
Xanthium strumarium [13]
  Activity: 80%
Setaria glauca (foxtail) [38]
  Activity: <70%
Abutilon theophrasti [17]
  LD90: 137.4 g/hm2
Triticum aestivum [39]
  Activity: 15%
Triticum aestivum [19]
  Activity: 0%
Commelina communis [20]
  Activity: 60%
Digitaria sanguinalis [40]
  Activity: 70%
[21]
  Selectivity Index: 3.4
Digitaria sanguinalis [23]
  Activity: 10%
Echinochloa crus-galli [41]
  Activity: <70%
Digitaria sanguinalis [42]
  Activity: 10%
Digitaria sanguinalis [43]
  Activity: 0%
Amaranthus retroflexus [44]
  Activity: 95%
Echinochloa crus-galli [25]
  Activity: 25%
Abutilon theophrasti [45]
  Activity: 100%
Glycine max [26]
  LD10: 461.8 g/hm2
Echinochloa crus-galli [46]
  Activity: 90%
Digitaria sanguinalis [28]
  Activity: 0%
Abutilon theophrasti [31]
  Activity: 50%
Echinochloa crus-galli [32]
  Activity: 20%
Abutilon theophrasti [47]
  Activity: 70%
Commelina communis [48]
  Activity: <70%
Portulaca oleracea [49]
  Activity: 95%
Glycine max [50]
  Activity: 10%

## C=CCOC(=O)/C=C/COC(=O)c1cc(Oc2ccc(C(F)(F)F)cc2Cl)ccc1[N+](=O)[O-]
Abutilon theophrasti [51]
  Activity: 100%
Echinochloa crus-galli [52]
  Activity: 60%
Digitaria sanguinalis [42]
  Activity: 25%
Digitaria sanguinalis [53]
  Activity: 55%
Abutilon theophrasti [45]
  Activity: 80%
Echinochloa crus-galli [46]
  Activity: 30%
